These results are taken from PMC10009879 (RSC Advances, 2023).

Test [1] deals with α-glucosidase. The settings on record: cited from earlier work.
For test [2], the system named is α-glucosidase. Put plainly: α-Glucosidase inhibition type and inhibition constants by Lineweaver–Burk plots. The test is classed as biochemical, Saccharomyces cerevisiae. An outline of the steps: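 Yeast (Saccharomyces cerevisiae) α-glucosidase with 4-nitrophenyl […]-D-glucopyranoside (pNPG) as substrate. The test compound was run at 0, 1.98, 3.97 and 7.93 μM, each in three replicates. Inhibition type was assigned from Lineweaver–Burk plots using a modified published method. Ki (free enzyme) and K′i (enzyme–substrate complex) were derived from the same data.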

Test [3] concerns α-glucosidase. The test can be described thus: Screening of α-glucosidase inhibitory activity. The test is classed as biochemical, Saccharomyces cerevisiae. Conditions: times better than acarbose.
The target in test [4] is α-glucosidase. The settings on record: previous study; ref Zhang et al., 23; cited from earlier work.
The target in another test is yeast α-glucosidase. Conditions: in vitro; cited from earlier work.
The test system of test [5] is STZ-induced diabetic rats. The settings on record: cited from earlier work.
For test [6], the system named is mice fed a high fat and high sucrose diet. The settings on record: cited from earlier work.

SMILES strings stand for the structures. In brackets after ≈: the same amount, converted by molar mass.

As for `O=c1c(O)c(-c2ccc(O)cc2)oc2cc(O)cc(O)c12` [Compound 3, kaempferol], the α-glucosidase inhibition with α-glucosidase [1] was approximately 95.1%.

What is called Ki is a measure of affinity in units of concentration, obtained from inhibition or displacement. For `O=c1c(O)c(-c2ccc(O)c(O)c2)oc2c(Br)c(O)cc(O)c12` [Compound 5a, 8-Bromoquercetin], in the test with α-glucosidase [2] (Lineweaver–Burk plots, 0, 1.98, 3.97, 7.93 μM), the “type of α-glucosidase inhibition” value is “mixed mode inhibitor”. On α-glucosidase [2] (read-out: inhibition constant binding with the free enzyme (Ki), secondary plot), the Ki was found to be 5.58 ± 0.35 µM. Besides, in the test on α-glucosidase [2] (secondary plot), the “inhibition constant binding with the enzyme–substrate complex (K′i)” value was determined as 10.33 ± 0.85 µM. Also, the “α-glucosidase inhibition relative to the standard drug acarbose” value in the test on α-glucosidase [3] is given as “thirty-seven times better”.

For the molecule `C[C@@H]1O[C@@H](Oc2c(-c3ccc(O)c(O)c3)oc3cc(O)cc(O)c3c2=O)[C@H](O)[C@H](O)[C@H]1O` [Compound 6, quercitrin], the “IC50 α-glucosidase inhibition” value on α-glucosidase [4] is 215 ± 4 µg/mL (≈ 480 µM).

In the case of `O=c1c(O)c(-c2cc(O)c(O)c(O)c2)oc2cc(O)cc(O)c12` [myricetin], the “IC50 yeast α-glucosidase” value at yeast α-glucosidase is 5 µg/mL (≈ 15.7 µM). In addition, the “effect on fasting blood glucose level” value in test [5] and in test [6] was “cut down the fasting blood glucose level” throughout.
